Common to all, as to type: cell-based
Test [1] concerns Cystic fibrosis transmembrane conductance regulator (Homo sapiens), P13569 [F508del]. In words: Corrector activity at human CFTR deltaF508 mutant expressed in FRT cells assessed as iodide influx at 25 uM. The method, boiled down:
(§1)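 FRT epithelial cells stably co-expressing human ΔF508-CFTR and halide sensor YFP-H148Q/I152L; grown 24 h at 37°C, then 20 h with compound. PBS wash, then forskolin 20 μM plus genistein 50 μM for 20 min. Fluorescence read 2 s baseline, then 12 s after iodide-substituted PBS addition; influx rate from exponential fit of final 11.5 s, normalized to initial fluorescence; DMSO vehicle negative control.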

The test system is the same in test [2]. In words: Corrector activity at human CFTR deltaF508 mutant expressed in FRT cells assessed as iodide influx at 10 uM. In a few lines: as §1
Test [3] deals with Cystic fibrosis transmembrane conductance regulator (Homo sapiens, UniProt P13569, F508DEL). In words: Corrector activity at human CFTR deltaF508 mutant expressed in FRT cells assessed as iodide influx. The settings on record: read-out: Kd. The method, boiled down: as §1

The structures appear in SMILES notation. The source made the active and inactive calls. No cut-off for these calls is given here.

Cystic fibrosis transmembrane conductance regulator, sequence (P13569 as listed by the source): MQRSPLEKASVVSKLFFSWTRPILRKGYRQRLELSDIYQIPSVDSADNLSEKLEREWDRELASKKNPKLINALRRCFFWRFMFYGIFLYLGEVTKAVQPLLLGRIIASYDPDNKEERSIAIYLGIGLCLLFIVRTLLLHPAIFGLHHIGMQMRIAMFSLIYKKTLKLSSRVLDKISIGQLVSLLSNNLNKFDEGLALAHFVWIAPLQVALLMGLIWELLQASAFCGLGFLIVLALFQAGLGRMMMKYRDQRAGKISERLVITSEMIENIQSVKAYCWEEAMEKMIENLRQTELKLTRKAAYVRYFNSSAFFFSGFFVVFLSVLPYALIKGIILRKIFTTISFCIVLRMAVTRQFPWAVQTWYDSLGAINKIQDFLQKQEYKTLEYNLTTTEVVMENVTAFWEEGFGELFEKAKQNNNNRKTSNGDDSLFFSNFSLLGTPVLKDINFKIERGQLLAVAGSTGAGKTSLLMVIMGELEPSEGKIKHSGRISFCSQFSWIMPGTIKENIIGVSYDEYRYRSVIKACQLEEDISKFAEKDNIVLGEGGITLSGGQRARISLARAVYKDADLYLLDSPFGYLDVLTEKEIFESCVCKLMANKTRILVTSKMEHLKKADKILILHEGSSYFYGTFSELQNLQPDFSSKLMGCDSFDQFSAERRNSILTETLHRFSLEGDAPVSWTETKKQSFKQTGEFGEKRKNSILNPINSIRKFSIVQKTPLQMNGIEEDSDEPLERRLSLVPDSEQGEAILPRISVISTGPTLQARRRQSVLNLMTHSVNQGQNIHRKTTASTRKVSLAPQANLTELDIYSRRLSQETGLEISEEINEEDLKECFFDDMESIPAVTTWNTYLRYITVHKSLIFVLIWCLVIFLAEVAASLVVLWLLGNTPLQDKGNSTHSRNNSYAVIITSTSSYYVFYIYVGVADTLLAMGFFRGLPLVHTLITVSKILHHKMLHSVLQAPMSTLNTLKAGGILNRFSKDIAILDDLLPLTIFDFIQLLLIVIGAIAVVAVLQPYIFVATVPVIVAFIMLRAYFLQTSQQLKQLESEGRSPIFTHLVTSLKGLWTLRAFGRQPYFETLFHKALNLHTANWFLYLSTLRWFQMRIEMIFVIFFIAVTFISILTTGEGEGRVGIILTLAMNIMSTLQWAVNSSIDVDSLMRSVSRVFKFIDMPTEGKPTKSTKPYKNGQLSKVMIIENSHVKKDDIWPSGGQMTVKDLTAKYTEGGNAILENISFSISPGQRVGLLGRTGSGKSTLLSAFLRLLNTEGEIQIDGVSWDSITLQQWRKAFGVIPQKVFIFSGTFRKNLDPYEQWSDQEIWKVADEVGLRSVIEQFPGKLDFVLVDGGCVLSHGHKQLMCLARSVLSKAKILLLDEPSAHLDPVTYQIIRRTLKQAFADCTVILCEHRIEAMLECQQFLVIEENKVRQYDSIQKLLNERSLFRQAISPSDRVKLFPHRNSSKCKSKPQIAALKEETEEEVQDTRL
Cystic fibrosis transmembrane conductance regulator (Homo sapiens), P13569 [F508del], sequence (P13569 as listed by the source): as above

With `COc1ccc(Cl)cc1Nc1nc(-c2sc(NC(=O)c3ccccc3)nc2C)cs1`, the outcome in test [1] and in test [2] was Active. Further, the EC50 in test [3] was found to be 900 nM. `COc1ccc(OC)c(Nc2nc(-c3sc(NC(=O)c4ccc(Cl)cc4)nc3C)cs2)c1`: the EC50 in test [3] stood at 1100 nM. Still for that read-out and setting: the same measure for `Cc1ccc(Nc2nc(-c3sc(NC(=O)c4ccc(Cl)cc4)nc3C)cs2)cc1`: 1100 nM; for `Cc1nc(NC(=O)c2ccc([N+](=O)[O-])cc2)sc1-c1csc(Nc2ccc(Cl)cc2)n1`: 800 nM; for `CCOc1ccccc1Nc1nc(-c2sc(NC(=O)C(C)(C)C)nc2C)cs1`: 800 nM.

For the compound `COc1ccc(Cl)cc1Nc1nc(-c2sc(NC(=O)C(C)(C)C)nc2C)cs1`, the EC50 in test [3] is 700 nM.

As for `CCCCCCC(=O)Nc1nc(C)c(-c2csc(Nc3cc(OC)ccc3OC)n2)s1`, in test [3], the EC50 came to 1100 nM. On the same count and under the same terms, to `Cc1nc(NC(=O)c2ccc(Cl)cc2)sc1-c1csc(Nc2ccc(Cl)cc2)n1` belongs 1100 nM.

As to `COc1c(Cl)cccc1Nc1nc(-c2sc(NC(=O)c3ccccc3)nc2C)cs1`, the result in test [1] and in test [2] was Active. Take `Cc1nc(NC(=O)c2ccccc2)sc1-c1csc(Nc2cccc(Cl)c2Cl)n1`: the result in test [1] and in test [2] was Active.
